Results published in ChEMBL document CHEMBL3763122, “Synthesis, vasorelaxant activity and 2D-QSAR study of some novel pyridazine derivatives” (Eur J Med Chem, 2016).
Where a name gives a salt, the structure may show the parent alone.

Experiment: Vasorelaxant activity in Wistar rat thoracic aortic ring precontracted with norepinephrine hydrochloride
Type: functional
Conditions: Thoracic aorta
In short: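 Isolated rat thoracic aortic rings held at 2 g resting tension for 2 h. Contraction to norepinephrine hydrochloride (10^-6 M) measured before and after exposure to increasing concentrations of compound. Compounds dissolved in DMSO as a 0.01 M stock. DMSO-alone controls run at matching concentrations. Doxazosin mesylate served as reference standard.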

SMILES | IC50
COc1ccccc1-c1ccc(-n2ccnc2)nn1 | 205 µM
COc1ccc(/C=N/Nc2ccc(-c3ccc(Cl)cc3)nn2)c(OC)c1 | 205 µM
N#Cc1cnn(-c2ccc(-c3ccc(Cl)cc3)nn2)c1N | 310 µM
COc1ccccc1-c1ccc(N2CCCC2)nn1 | 284 µM
COc1ccccc1-c1ccc(NN)nn1 | 279 µM
CCOC(=O)c1cnn(-c2ccc(-c3ccccc3OC)nn2)c1N | 225 µM
COc1ccc(/C=N/Nc2ccc(-c3ccccc3OC)nn2)cc1 | 200 µM
COc1ccc(-c2ccc(-n3ccnc3)nn2)cc1 | 259 µM
N#Cc1cnn(-c2ccc(-c3ccccc3)nn2)c1N | 287 µM
c1ccc(-c2ccc(N3CCCC3)nn2)cc1 | 235 µM
COc1ccccc1-c1ccc(-n2nc(C)cc2C)nn1 | 299 µM
Clc1ccc(-c2ccc(N3CCCC3)nn2)cc1 | 300 µM
COc1ccc(-c2ccc(NN)nn2)cc1 | 235 µM
CCOC(=O)c1cnn(-c2ccc(-c3ccccc3)nn2)c1N | 254 µM
COc1cc(/C=N/Nc2ccc(-c3ccc(Cl)cc3)nn2)cc(OC)c1OC | 255 µM
NNc1ccc(-c2ccccc2)nn1 | 206 µM
COc1ccccc1-c1ccc(NNC(=O)NC2CCCCC2)nn1 | 266 µM
CCOC(=O)c1cnn(-c2ccc(-c3ccc(Cl)cc3)nn2)c1N | 230 µM

SMILES | IC50
O=C(NNc1ccc(-c2ccc(Cl)cc2)nn1)Nc1ccccc1 | 207 µM
Clc1ccc(-c2ccc(-n3ccnc3)nn2)cc1 | 255 µM
CCOC(=O)c1cnn(-c2ccc(-c3ccc(OC)cc3)nn2)c1N | 216 µM
COc1ccc(/C=N/Nc2ccc(-c3ccccc3OC)nn2)c(OC)c1 | 259 µM
NNc1ccc(-c2ccc(Cl)cc2)nn1 | 275 µM
COc1ccccc1-c1ccc(N/N=C/c2ccc(C(F)(F)F)cc2)nn1 | 248 µM
O=C(NNc1ccc(-c2ccc(Cl)cc2)nn1)NC1CCCCC1 | 177 µM
COc1ccccc1-c1ccc(-n2ncc(C#N)c2N)nn1 | 316 µM
COc1ccc(-c2ccc(-n3ncc(C#N)c3N)nn2)cc1 | 260 µM
Cc1cc(C)n(-c2ccc(-c3ccccc3)nn2)n1 | 198 µM
Cc1cc(C)n(-c2ccc(-c3ccc(Cl)cc3)nn2)n1 | 213 µM
FC(F)(F)c1ccc(/C=N/Nc2ccc(-c3ccc(Cl)cc3)nn2)cc1 | 209 µM
COc1ccc(-c2ccc(-n3nc(C)cc3C)nn2)cc1 | 323 µM
c1ccc(-c2ccc(-n3ccnc3)nn2)cc1 | 273 µM
COc1ccc(/C=N/Nc2ccc(-c3ccc(Cl)cc3)nn2)cc1 | 217 µM
COc1ccccc1-c1ccc(N/N=C/c2cc(OC)c(OC)c(OC)c2)nn1 | 221 µM
COc1cc2nc(N3CCN(C(=O)C4COc5ccccc5O4)CC3)nc(N)c2cc1OC (stereo not given) [DOXAZOSIN MESYLATE] | 226 µM
